BaF3 parental: parental Ba/F3 viability inhibition as JAK2V617F counter-screen; CellTiter-Glo ATP luminescence; inhibition, % at 5.6 µM; hit rate 1.1% among 220,000;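 active means inhibition above a per-campaign cutoff, the mean inhibition of all tested compounds plus 3 SD, cut at about 27% in these data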;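 further: 0% = DMSO wells and 100% = JAK Inhibitor I control wells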
IEC-6 tox: IEC-6 cytotoxicity, counter-screen for KLF5 inhibitors; luminescence viability; inhibition, % at 5 µM; hit rate 0.78% among 290,000; AID 1825;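 further: 0% = plate median of test compound wells and 100% = cytotoxic reference compound wells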
b-catenin transl: beta-catenin nuclear translocation modulation; AID 1665; hit rate 0.3% among 190,000; nuclear translocation activity, % at 5 µM; HeLa beta-catenin nuclear translocation, immunofluorescence imaging;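 active means nuclear translocation activity above 50% at 5 µM, with a well cell count of 50 or more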;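 further: per-cell ratio of nuclear to cytoplasmic median beta-catenin stain intensity; plate controls were DMSO negative control for no effect and GSK-3 inhibitor IX positive control for full effect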
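System: Human HeLa cells, endogenous beta-catenin | Compound dosing: 5 µM primary, 0.02–20 µM confirmation | Timing: 24 h compound exposure at 37°C, 5% CO2 | Measured by: Fluorescence imaging of beta-catenin antibody stain plus DAPI | Read-out basis: % activation of per-cell nuclear versus cytoplasmic median beta-catenin signal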
Ba/F3 V617F tox: reduce viability of Ba/F3 cells dependent on JAK2V617F; Ba/F3 EpoR-JAK2V617F viability, ATP luminescence; inhibition, % at 5.6 µM; hit rate 1.1% among 220,000; AID 1446;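 active means inhibition above the campaign mean plus 3 SD over all tested compounds, cut at about 24% in these data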;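 further: cytokine-independent growth of Ba/F3 cells driven by EpoR plus mutant JAK2; 0% = DMSO-treated cells and 100% = JAK inhibitor I control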
APP 5UTR inh: APP translation inhibition; SH-SY5Y APP 5'UTR-luciferase reporter, luminescence; inhibition, % at 2 µM; hit rate 0.82% among 190,000; AID 1285;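 active means inhibition above a set limit, derived from the sample mean plus 3 SD, cut at about 45% in these data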
MT stabilize HCS: microtubule stabilizers in HeLa cells; HeLa tubulin immunostaining HCS, 24 h; share of cells brighter than vehicle mean+2SD; % tubulin-high responders, % at 10 µM; hit rate 0.83% among 200,000; AID 2205;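 active means plate Z-score above 3 for both tubulin-high and condensed-nucleus cell shares, with cell loss under 80%, at 10 µM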;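 further: anti alpha tubulin signal scored within the nucleus-defined area of each cell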
IEC-6 tox confirm: confirmation of cytotoxic compounds in rat IEC-6 intestinal epithelial cells | shares compounds with IEC-6 tox | hit rate 63% among 1,900 | inhibition, % at 5 µM | IEC-6 rat intestinal epithelial viability, luminescence | AID 1907;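 further: 0% = vehicle and 100% = reference cytotoxic drug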
* = called active by the depositor; · = no result given. This is a sample that favours compounds with a hit; in the whole collection about 2.2% have one here. Unless noted, no stated cut-off is given here; in the data, active means inhibition above about 22%; inactive means the rest.

SMILES	BaF3 parental	IEC-6 tox	b-catenin transl	Ba/F3 V617F tox	APP 5UTR inh	MT stabilize HCS	IEC-6 tox confirm
COc1ccc(C(=O)/C=C/Nc2ccc(S(N)(=O)=O)cc2)cc1OC	-3	-9	-2	-2	·	·	·
CCOC(=O)C1CCN(S(=O)(=O)c2c(Cl)ccc3nonc23)CC1	·	100*	·	·	·	·	41*
Cn1ccsc1=NC(=O)c1ccc([N+](=O)[O-])o1	·	67*	·	·	·	·	18
C1=C(CCNc2ncnc3c2[nH]c2ccccc23)CCCC1	63*	39*	2	73*	-25	5	24*
COC(=O)c1c(NC(=O)Cc2ccccc2)sc2c1CCN(C(C)C)C2	·	0	·	·	·	·	·
CCCNC(=O)c1ccccc1NC(=O)c1ccc2c(c1)NC(=O)C(C)S2 (stereo not given)	·	42*	·	·	·	·	21
CCN(CC(=O)NCc1ccc(F)cc1)C(=O)/C=C/c1ccc(OC)c(S(=O)(=O)NC(C)C)c1	·	73*	·	·	·	·	50*
Cn1c(=O)c2c(ncn2CC2OCCO2)n(C)c1=O	·	-4	·	·	·	·	·
O=C(C/C=N/OCc1ccc(Cl)cc1)c1cnc(-c2ccccc2)s1	-1	-10	0	-4	-24	1	·
CCC(NC(=O)Nc1nnc(C(F)(F)F)s1)(C(F)(F)F)C(F)(F)F	89*	26*	5	98*	-2	4	92*
Cc1ccc(C(=O)NC(C)c2ccccc2)o1 (stereo not given)	6	-2	1	2	-22	3	·
CCC/C(O)=C1\C(=O)CC(c2ccccc2)CC1=NCCc1c(C)[nH]c2ccccc12 (stereo not given)	5	2	2	3	18	3	·
COC(=O)c1cc(C(=O)N2CCN(c3cccc(C)c3C)CC2)cc([N+](=O)[O-])c1	68*	37*	91*	49*	77*	15*	33*
CCOc1ccc(-c2nnn(CC(=O)NCc3ccco3)n2)cc1OCC	6	-3	-5	-1	15	4	·
Clc1ccc(-c2csc(Nc3ccccc3)[n+]2Cc2ccco2)c(Cl)c1	5	1	2	1	-38	2	·
c1csc(-c2nc3c4ccccc4c4ccccc4c3[nH]2)c1	10	24*	·	8	7	2	23*
CSc1nccc(-c2nn(-c3ccc(C)cc3)ccc2=O)n1	76*	51*	·	75*	21	57*	39*
Cn1c2ccccc2c(=O)c2ccc(C#Cc3ccc(N)cc3)cc21	·	36*	·	·	·	·	33*
CCOc1ccc(/C=N/NC(=O)c2[nH]c3ccc(C)cc3c2C)cc1	·	6	·	·	·	·	·
Cc1cccc(C(=O)NNC(=S)NC(=O)c2cccs2)c1	·	17	·	·	·	·	·
C#CC(=O)N(c1ccc(OC)c(OC)c1)C(C(=O)NC1CCCC1)c1cccs1 (stereo not given)	52*	100*	-4	99*	17	1	79*
COc1cc(-c2noc(C)c2-c2ccc(N(C)C)nc2)cc(OC)c1OC	·	93*	·	·	·	·	59*
O=C(O)CCCC(=O)Nc1ccc(C(=O)NCc2cccnc2)cc1	4	-2	·	-1	-29	2	·
O=C(N/N=C/c1cc(Cl)ccc1O)c1cccnc1	·	60*	·	·	·	·	29*
CCc1ccc(NC(=O)c2ccc(NC(=O)C3CCCO3)cc2)cc1 (stereo not given)	·	1	·	·	·	·	·
SMILES	BaF3 parental	IEC-6 tox	b-catenin transl	Ba/F3 V617F tox	APP 5UTR inh	MT stabilize HCS	IEC-6 tox confirm
COc1ccc(NC(=O)/C(Cl)=C(/Cl)S(=O)(=O)Cc2ccccc2)cn1	31*	31*	-2	73*	77*	2	47*
Cc1ccc(C(=O)NC2CCN(S(=O)(=O)c3ccccc3)CC2)cc1	4	-7	0	-3	-11	2	·
c1ccc(C2c3[nH]c4ccccc4c3CCN2Cc2cccn2-c2ccccn2)nc1 (stereo not given)	-2	5	0	2	·	·	·
CN(CC1CCCO1)S(=O)(=O)c1ccc(C(=O)Nc2nnc(-c3ccccc3)o2)cc1 (stereo not given)	·	27*	·	·	·	·	6
CN(C(=O)COC(=O)c1nc(-c2ccccc2)n(-c2ccccc2)n1)C1CCS(=O)(=O)C1 (stereo not given)	9	2	-1	2	-8	2	·
COC(=O)c1ccccc1NC1=C/C(=N\S(=O)(=O)c2ccc(C(=O)O)cc2)c2ccccc2C1=O	·	28*	·	·	·	·	13
COc1ccc(NC2CCCN(C(=O)CSc3ccncc3)C2)cc1 (stereo not given)	·	-1	·	·	·	·	·
CCOc1ncccc1C(=O)N1CCN(C(=O)c2ccccc2)CC1	0	-4	0	-6	-5	3	·
Cc1c(NC(=O)c2ccc([N+](=O)[O-])o2)cccc1-c1nc2ncccc2o1	·	100*	·	·	·	·	22
O=C(NCc1cccs1)C1CC(c2ccc(Cl)cc2)=NO1 (stereo not given)	1	4	1	-2	-3	3	·
N#CC1=C(N)Oc2cc(N)ccc2C1c1cc(Br)cs1 (stereo not given)	·	24*	·	·	·	·	10
Cc1ccc2c(CN(C)Cc3cccc(F)c3)cc(=O)oc2c1C	·	41*	·	·	·	·	24*
COc1ccc(S(=O)(=O)N2CCCc3ccccc32)cc1[N+](=O)[O-]	·	59*	·	·	·	·	44*
CN1CCC(NCCC(c2ccc(F)cc2)c2ccc(Cl)cc2)CC1 (stereo not given)	·	49*	·	·	·	·	100*
Cc1c(/C=N\NC(=O)C2COc3ccccc3O2)c2ccccc2n1C (stereo not given)	76*	80*	58*	78*	91*	6	61*
Cc1cccn2c(=O)c3cc(C(=O)NCCN4CCOCC4)c(=N)n(Cc4ccc(F)cc4)c3nc12	·	7	·	·	·	·	·
O=C(NCC1COCCO1)c1cc(COc2c(F)cccc2F)on1 (stereo not given)	·	-1	·	·	·	·	·
CCOc1c(Cl)cc(C(=O)Nc2ccccc2C(=O)O)cc1Cl	27*	37*	-4	25*	6	2	17
Cc1ccc(NC2CCCN(C(=O)CCCN3CCCCC3=O)C2)cc1C (stereo not given)	·	-1	·	·	·	·	·
CCN(CC)c1ccc(/C=C/c2ccc3ccc(OC)cc3[n+]2CC)cc1	·	48*	·	·	·	·	31*
O=C(NNc1ncc(C(F)(F)F)cc1Cl)c1c(Cl)cccc1Cl	83*	46*	·	83*	15	21*	32*
COc1ccc(/C=N/NC(=O)CCn2cnc(-c3ccccc3)c2-c2ccccc2)cc1OC	63*	71*	46	58*	80*	22*	46*
N#CC1=C(N)Oc2cc(N)ccc2C1c1ccsc1 (stereo not given)	7	-2	-1	-2	4	3	·
COc1ccc(NC(=O)c2c(N)no[n+]2[O-])cc1	0	33*	4	-4	18	7	28*
C[N+]1(C)CC2=Cc3ccccc3CC2C1 (stereo not given)	2	-1	2	-3	9	2	·
Cc1cc(C)n(CCNC(=O)c2ccco2)n1	·	7	·	·	·	·	·
CC(C)C(CCNC1CCN(C)CC1)c1ccc(Cl)cc1 (stereo not given)	·	36*	·	·	·	·	57*
